Measured values published in publication PMC10848874 (Bioorganic & medicinal chemistry, 2023).
“Also recorded” adds a separate entry of the source.

Columns and labels:
[1] = test system: PANC-1 cells; test: Wound healing; type: cell-based, human; conditions: for Scratch gap closure: PANC-1 cells, 37 °C, 5% CO2; for PANC-1 cell migration in wound healing assay (in words): 0.5 and 1 μM
How it was run: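 PANC-1 cells in DMEM with 10% heat-inactivated FBS and 30 μg/mL gentamicin were seeded at about 1 × 10⁵ cells per well in 6-well plates and grown to 70–80% confluency. Each well was scratched with a sterile pipette tip, then medium and detached cells were removed. Duplicate wells received 0.5 or 1 μM test compound or control (final DMSO ≤0.2%). Closure was imaged by automated microscopy (4X) for 48 h.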

[2] = test system: purified bovine brain tubulin; test: Inhibition of tubulin polymerization; type: biochemical; conditions: oxetane analogues compared with their ketone counterparts
How it was run: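 Bovine brain tubulin at 1 mg/mL (10 μM) in 0.8 M monosodium glutamate (pH 6.6) with 4% (v/v) DMSO and varied test compound concentrations, preincubated 15 min at 30 °C without GTP. The mix was chilled to 0 °C, then GTP added (0.1 mM final), and warmed to 30 °C over about 30 s.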

| SMILES | Scratch gap closure ([1]; 0.5 μM compound) | Scratch gap closure ([1]; 1 μM compound) | PANC-1 cell migration in wound healing assay (in words) [1] | Inhibition of tubulin polymerization (in words) [2] |
| --- | --- | --- | --- | --- |
| COc1cc(C2(c3c(-c4ccccc4)[nH]c4cc(Br)ccc34)COC2)cc(OC)c1OC [Compound 5c, 6-Bromo-2-phenyl-3-(3-(3,4,5-trimethoxyphenyl)oxetan-3-yl)-1H-indole] | gap is not completely closed after 40 h | gap remains open after 40 h | inhibited PANC-1 cell migration | at most weakly active as inhibitors of tubulin polymerization; also recorded: no significant tubulin assembly inhibition activity |
| COc1cc(C2(c3c(-c4ccccc4)[nH]c4c(OC)cccc34)COC2)cc(OC)c1OC [Compound 5h, 7-Methoxy-2-phenyl-3-(3-(3,4,5-trimethoxyphenyl)oxetan-3-yl)-1H-indole] | gap is not closed after 48 h | gap remains open after 48 h | inhibited PANC-1 cell migration | at most weakly active as inhibitors of tubulin polymerization; also recorded: no significant tubulin assembly inhibition activity |
| COc1cc(C2(c3c(-c4ccccc4)[nH]c4cc(Cl)ccc34)COC2)cc(OC)c1OC [Compound 5k, 6-Chloro-2-phenyl-3-(3-(3,4,5-trimethoxyphenyl)oxetan-3-yl)-1H-indole] |  |  |  | at most weakly active as inhibitors of tubulin polymerization; also recorded: no significant tubulin assembly inhibition activity |
| COc1ccc2[nH]c(-c3ccccc3)c(C3(c4cc(OC)c(OC)c(OC)c4)COC3)c2c1 [Compound 5l, 5-Methoxy-2-phenyl-3-(3-(3,4,5-trimethoxyphenyl)oxetan-3-yl)-1H-indole] |  |  |  | at most weakly active as inhibitors of tubulin polymerization; also recorded: no significant tubulin assembly inhibition activity |
| COc1ccc2c(C3(c4cc(OC)c(OC)c(OC)c4)COC3)c(-c3ccc(OC)c(O)c3)[nH]c2c1 [Compound 5m, 2-Methoxy-5-(6-methoxy-3-(3-(3,4,5-trimethoxyphenyl)oxetan-3-yl)-1H-indol-2-yl)phenol] |  |  |  | at most weakly active as inhibitors of tubulin polymerization; also recorded: no significant tubulin assembly inhibition activity |
